Experiments:
Rattus norvegicus [1] = assay: Reversal of amphetamine-induced hyperlocomotion in Sprague-Dawley rat at 0.3 mg/kg, po pretreated 30 mins post habituation in the chamber followed by amphetamine injection after 30 mins measured after 60 mins; format: functional
Summary of the method: (§1)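 Male Sprague-Dawley rats, n = 6–24 per dose group, were habituated in the chamber for 30 min. The compound or vehicle (10% tween-80 in water, v/v) was then given orally. Amphetamine 0.75 mg/kg was injected subcutaneously 30 min later. Total ambulations over t = 60–120 min gave % reversal of AHL, reported as mean ± SEM.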

Brain [2] = assay: Drug level in Sprague-Dawley rat brain at 1 mg/kg, po; format: ADME, organism-based; settings: in vivo, read-out: Drug uptake
Cytochrome P450 3A4 [3] = biological target: T1, Cytochrome P450 3A4 (Homo sapiens, UniProt P08684); assay: Time-dependent inhibition of CYP3A4 (unknown origin); format: ADME
T1 sequence (P08684 whole entry): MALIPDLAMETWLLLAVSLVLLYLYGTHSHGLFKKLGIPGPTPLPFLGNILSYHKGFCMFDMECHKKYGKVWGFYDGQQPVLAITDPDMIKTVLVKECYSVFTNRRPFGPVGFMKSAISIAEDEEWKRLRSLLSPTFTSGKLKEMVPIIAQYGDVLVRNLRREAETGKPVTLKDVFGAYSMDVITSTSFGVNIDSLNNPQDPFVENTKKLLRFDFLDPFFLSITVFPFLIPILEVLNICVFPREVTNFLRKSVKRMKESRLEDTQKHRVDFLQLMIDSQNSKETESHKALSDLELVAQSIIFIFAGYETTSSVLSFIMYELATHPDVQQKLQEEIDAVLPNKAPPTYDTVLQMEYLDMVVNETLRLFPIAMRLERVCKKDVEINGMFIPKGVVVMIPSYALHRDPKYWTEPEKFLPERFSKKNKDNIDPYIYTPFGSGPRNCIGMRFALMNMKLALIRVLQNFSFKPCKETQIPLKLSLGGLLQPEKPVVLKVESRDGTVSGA

Cytochrome P450 2D6 = Cytochrome P450 2D6 (Homo sapiens, UniProt P10635); assay: Inhibition of CYP2D6 (unknown origin); format: ADME
Cytochrome P450 2D6, sequence (P10635 whole entry): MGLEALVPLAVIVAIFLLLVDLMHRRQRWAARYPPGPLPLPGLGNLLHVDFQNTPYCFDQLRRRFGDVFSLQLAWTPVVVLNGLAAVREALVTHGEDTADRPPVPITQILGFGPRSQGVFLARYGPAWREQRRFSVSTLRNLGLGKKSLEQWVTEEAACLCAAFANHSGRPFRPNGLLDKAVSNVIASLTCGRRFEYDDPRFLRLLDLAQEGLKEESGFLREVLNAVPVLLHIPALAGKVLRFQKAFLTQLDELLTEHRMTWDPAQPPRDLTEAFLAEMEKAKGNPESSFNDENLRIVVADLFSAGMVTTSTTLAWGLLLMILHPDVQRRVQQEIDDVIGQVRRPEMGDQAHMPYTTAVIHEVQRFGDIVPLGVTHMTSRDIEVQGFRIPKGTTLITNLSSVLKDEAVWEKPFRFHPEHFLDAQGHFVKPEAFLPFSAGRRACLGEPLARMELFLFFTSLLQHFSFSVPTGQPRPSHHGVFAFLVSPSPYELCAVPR

Rattus norvegicus [4] = assay: Reversal of amphetamine-induced hyperlocomotion in Sprague-Dawley rat at 0.1 mg/kg, po pretreated 30 mins post habituation in the chamber followed by amphetamine injection after 30 mins measured after 60 mins; format: functional; summary of the method: as §1
Rattus norvegicus [5] = assay: Volume of distribution at steady state in iv or po dosed Sprague-Dawley rat; format: ADME, organism-based; settings: in vivo
Summary of the method: (§2)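 IV and PO pharmacokinetics in male Sprague-Dawley rats, n = 1–3. The oral dose was a 2–3 mg/kg solution. Plasma clearance, Vss and oral bioavailability were determined.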

[6] = Oral bioavailability in Mongrel dog at 2 mg/kg administered as suspension; format: ADME, organism-based, Canis lupus familiaris; settings: in vivo
Summary of the method: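 Female mongrel dogs were dosed orally with a 2 mg/kg suspension in a low-excipient vehicle, and oral bioavailability was determined.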

Brain [7] = assay: Drug level in Sprague-Dawley rat brain at 3 mg/kg, po; format: ADME, organism-based; settings: in vivo, read-out: Drug uptake
Rattus norvegicus [8] = assay: Reversal of amphetamine-induced hyperlocomotion in Sprague-Dawley rat at 1 mg/kg, po pretreated 30 mins post habituation in the chamber followed by amphetamine injection after 30 mins measured after 60 mins; format: functional; summary of the method: as §1
[9] = biological target: Sodium-dependent dopamine transporter (Homo sapiens, UniProt Q01959); assay: Displacement of [3H]BTCP from human recombinant dopamine transporter expressed in CHO cells; format: cell-based
Sodium-dependent dopamine transporter, sequence (Q01959 whole entry): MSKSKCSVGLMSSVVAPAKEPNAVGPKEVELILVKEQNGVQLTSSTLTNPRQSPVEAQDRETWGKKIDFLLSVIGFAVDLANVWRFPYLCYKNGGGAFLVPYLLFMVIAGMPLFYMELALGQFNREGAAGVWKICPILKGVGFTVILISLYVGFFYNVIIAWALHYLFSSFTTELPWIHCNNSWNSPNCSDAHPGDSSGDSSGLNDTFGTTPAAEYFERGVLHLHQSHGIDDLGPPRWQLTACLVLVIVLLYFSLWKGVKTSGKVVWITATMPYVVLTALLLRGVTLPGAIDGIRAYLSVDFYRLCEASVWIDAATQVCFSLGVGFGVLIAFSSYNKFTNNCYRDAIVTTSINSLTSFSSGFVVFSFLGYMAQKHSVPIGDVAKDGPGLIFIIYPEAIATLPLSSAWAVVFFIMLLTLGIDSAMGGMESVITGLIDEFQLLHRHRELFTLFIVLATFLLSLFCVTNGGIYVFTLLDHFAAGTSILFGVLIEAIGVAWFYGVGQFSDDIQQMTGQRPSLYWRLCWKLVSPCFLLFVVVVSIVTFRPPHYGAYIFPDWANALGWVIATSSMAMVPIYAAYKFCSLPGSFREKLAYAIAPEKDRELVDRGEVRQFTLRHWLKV

Macaca fascicularis = species: Macaca fascicularis; assay: Activity at cynomolgus monkey M4 receptor assessed as acetylcholine-induced calcium mobilization
[10] = biological target: T2, Muscarinic acetylcholine receptor M4 (Homo sapiens) (UniProt P08173); assay: Activity at human M4 receptor assessed as acetylcholine-induced calcium mobilization; format: functional
T2 sequence (whole entry): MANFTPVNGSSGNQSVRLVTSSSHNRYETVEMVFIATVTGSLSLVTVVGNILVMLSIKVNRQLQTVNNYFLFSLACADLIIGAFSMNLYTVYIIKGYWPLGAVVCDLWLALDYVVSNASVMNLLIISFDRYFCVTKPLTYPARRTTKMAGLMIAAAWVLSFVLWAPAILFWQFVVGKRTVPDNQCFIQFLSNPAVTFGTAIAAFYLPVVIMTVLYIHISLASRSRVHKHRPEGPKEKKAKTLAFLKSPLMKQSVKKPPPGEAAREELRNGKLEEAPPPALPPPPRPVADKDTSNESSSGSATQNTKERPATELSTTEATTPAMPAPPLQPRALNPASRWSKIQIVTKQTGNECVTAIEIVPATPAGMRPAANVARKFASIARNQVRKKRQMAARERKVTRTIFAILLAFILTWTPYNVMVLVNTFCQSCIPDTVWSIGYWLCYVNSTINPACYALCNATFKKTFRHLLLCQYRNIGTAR

Brain [11] = assay: Drug level in Sprague-Dawley rat brain at 0.03 mg/kg, po; format: ADME, organism-based; settings: in vivo, read-out: Drug uptake
Salmonella typhimurium = assay: Mutagenicity in Salmonella typhimurium by Ames test; format: toxicity; settings: salmonella enterica subsp. enterica serovar typhimurium
[12] = biological target: T2, Muscarinic acetylcholine receptor M4 (Homo sapiens); assay: Positive allosteric modulation of human M4 receptor expressed in CHO cells co-expressing Gqi5 assessed as increase in acetylcholine-induced calcium mobilization relative to acetylcholine; format: functional, cell-based
Summary of the method: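 Calcium mobilization in CHO cells stably co-expressing hM4 and Gqi5, tested in the presence of a fixed EC20 concentration of acetylcholine. Values are means of three independent experiments, each run in triplicate.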

Rattus norvegicus [13] = assay: Reversal of amphetamine-induced hyperlocomotion in Sprague-Dawley rat at 10 mg/kg, po pretreated 30 mins post habituation in the chamber followed by amphetamine injection after 30 mins measured after 60 mins; format: functional; summary of the method: as §1
Brain [14] = assay: Drug level in Sprague-Dawley rat brain at 0.3 mg/kg, po; format: ADME, organism-based; settings: in vivo, read-out: Drug uptake
Brain [15] = assay: Drug level in Sprague-Dawley rat brain at 10 mg/kg, po; format: ADME, organism-based; settings: in vivo, read-out: Drug uptake
Rattus norvegicus [16] = assay: Reversal of amphetamine-induced hyperlocomotion in Sprague-Dawley rat assessed as plasma concentration required for the effect at 3 mg/kg, po pretreated 30 mins post habituation in the chamber followed by amphetamine injection after 30 mins measured at 1.5 hrs post dose; format: functional, organism-based
Summary of the method: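 Rat AHL study: oral dosing 30 min after chamber habituation, then amphetamine 0.75 mg/kg s.c. 30 min later. Terminal plasma concentrations in the study animals were measured 1.5 hr after compound administration. From these, an in vivo plasma EC50 was derived, both total and unbound.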

Cytochrome P450 2C9 [17] = biological target: T3, Cytochrome P450 2C9 (Homo sapiens, UniProt P11712); assay: Inhibition of CYP2C9 (unknown origin); format: ADME
T3 sequence (P11712 whole entry): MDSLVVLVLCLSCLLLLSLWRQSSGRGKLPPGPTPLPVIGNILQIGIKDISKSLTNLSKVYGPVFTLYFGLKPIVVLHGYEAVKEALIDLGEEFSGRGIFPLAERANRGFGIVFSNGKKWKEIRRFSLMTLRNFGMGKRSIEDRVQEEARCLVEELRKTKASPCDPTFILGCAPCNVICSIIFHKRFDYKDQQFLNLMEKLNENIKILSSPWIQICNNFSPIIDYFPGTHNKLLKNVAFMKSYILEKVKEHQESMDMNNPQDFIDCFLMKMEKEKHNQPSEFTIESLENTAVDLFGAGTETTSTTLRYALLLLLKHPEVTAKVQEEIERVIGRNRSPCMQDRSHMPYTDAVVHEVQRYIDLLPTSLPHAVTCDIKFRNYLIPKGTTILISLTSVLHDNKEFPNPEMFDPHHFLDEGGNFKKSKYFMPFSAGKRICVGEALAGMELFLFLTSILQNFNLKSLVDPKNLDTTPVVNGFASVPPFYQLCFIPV

Rattus norvegicus [18] = assay: Oral bioavailability in Sprague-Dawley rat at 2 to 3 mg/kg; format: ADME, organism-based; settings: in vivo; summary of the method: as §2
Rattus norvegicus [19] = assay: Reversal of amphetamine-induced hyperlocomotion in Sprague-Dawley rat at 0.03 mg/kg, po pretreated 30 mins post habituation in the chamber followed by amphetamine injection after 30 mins measured after 60 mins; format: functional; summary of the method: as §1
Rattus norvegicus [20] = assay: Reversal of amphetamine-induced hyperlocomotion in Sprague-Dawley rat at 3 mg/kg, po pretreated 30 mins post habituation in the chamber followed by amphetamine injection after 30 mins measured after 60 mins; format: functional; summary of the method: as §1
Cytochrome P450 3A4 [21] = biological target: T1, Cytochrome P450 3A4; assay: Inhibition of CYP3A4 (unknown origin); format: ADME
Cytochrome P450 2C19 = Cytochrome P450 2C19 (Homo sapiens, UniProt P33261); assay: Inhibition of CYP2C19 (unknown origin); format: ADME
Cytochrome P450 2C19, sequence (P33261 whole entry): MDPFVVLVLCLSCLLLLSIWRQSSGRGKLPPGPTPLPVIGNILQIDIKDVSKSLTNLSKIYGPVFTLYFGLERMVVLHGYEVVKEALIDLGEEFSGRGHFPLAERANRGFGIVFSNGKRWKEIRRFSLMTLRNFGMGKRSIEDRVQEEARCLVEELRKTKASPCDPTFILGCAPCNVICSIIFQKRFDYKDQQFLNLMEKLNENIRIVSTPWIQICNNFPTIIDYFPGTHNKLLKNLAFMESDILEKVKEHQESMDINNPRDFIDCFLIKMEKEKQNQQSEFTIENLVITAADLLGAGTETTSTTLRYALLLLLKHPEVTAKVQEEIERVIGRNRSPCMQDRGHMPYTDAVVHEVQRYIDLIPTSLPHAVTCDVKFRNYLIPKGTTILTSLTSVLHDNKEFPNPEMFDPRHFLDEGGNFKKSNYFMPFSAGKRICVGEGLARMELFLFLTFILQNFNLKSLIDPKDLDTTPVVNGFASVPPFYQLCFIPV

Cytochrome P450 2C9 [22] = biological target: T3, Cytochrome P450 2C9; assay: Time-dependent inhibition of CYP2C9 (unknown origin); format: ADME

Cc1nnc2sc(C(=O)NC3CN(c4cccc(F)c4F)C3)c(N)c2c1C
Activity (Rattus norvegicus [1]): 43% | concentration (Brain [2]): 140 nM | TDI (Cytochrome P450 3A4 [3]): Not Active | IC50 (Cytochrome P450 2D6): 14000 nM | Activity (Rattus norvegicus [4]): 24% | Vdss (Rattus norvegicus [5]): 0.67 L/kg | bioavailability [6]: 11% | concentration (Brain [7]): 510 nM | Activity (Rattus norvegicus [8]): 64% | IC50 [9]: 450 nM | Kb (Macaca fascicularis): 890 nM | Kb [10]: 2000 nM | concentration (Brain [11]): 4.6 nM | Activity (Salmonella typhimurium): Non-Toxic | %max [12]: 88% | Activity (Rattus norvegicus [13]): 64% | concentration (Brain [14]): 37 nM | concentration (Brain [15]): 820 nM | fEC50 (Rattus norvegicus [16]): 0.66 nM | EC50 (Rattus norvegicus [16]; Rattus norvegicus, Sprague-Dawley): 74 nM | IC50 (Cytochrome P450 2C9 [17]): 3800 nM | F (Rattus norvegicus [18]): 38% | Activity (Rattus norvegicus [19]): 18% | Activity (Rattus norvegicus [20]): 74% | IC50 (Cytochrome P450 3A4 [21]): 11000 nM | IC50 (Cytochrome P450 2C19): 6300 nM | TDI (Cytochrome P450 2C9 [22]): Not Active
